The nature of this data set: Toxicity liver stage against HepG2, at 10uM. The format is cell-based. Also noted: test concentration 10 uM, cell line HepG2-A16-CD81EGFP. The following applies: human, HepG2-A16-CD81EGFP cells; read-out: INHIBITION
An outline of the steps:
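Uninfected HepG2-A16-CD81EGFP cells, 3 × 10^3 per well, 1536-well, plated on prespotted compound at 10 μM final, parasite-free screening media added to match infected plates; puromycin 10 μM positive, DMSO 0.5% negative; run in parallel with 48 h PbLuc assay at 37 °C, 5% CO2; viability by CellTiter-Glo luminescence, normalized to controls.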
`COC(=O)[C@@H]1Cc2ncn(C)c2CN1S(=O)(=O)c1ccc(OC)cc1`: the cytotoxicity at 10 µM is -4.13%. As to `Cc1ccc(-c2cn3c(n2)CO[C@@H](CNCc2nccs2)C3)cc1`, the cytotoxicity at 10 µM was -7.31%. For the compound `O=C(NCCCO)c1cc(-c2ccc3c(c2)CCO3)n[nH]1`, the cytotoxicity at 10 µM was -4.24%.

With `CC(C)C1SCC(=O)Nc2c1cnn2C(C)C` (stereo unspecified), the cytotoxicity at 10 µM worked out at 4%. On to `O=C(Nc1nc2c(s1)CCC2)NC1CCCC1`, for which the cytotoxicity at 10 µM is -8.6%. The result for `Cc1ccc(C(=O)N2CCC3(CC2)CC(NC(=O)C(C)C)CO3)cc1` (stereo unspecified) reads -1.89%; that for `O=C(N[C@]12CC1CN(C(=O)c1ccco1)C2)c1cccc(F)c1` (stereo partly specified), -15.3%. The result for `COCCN1C(=O)CCC12CCN(C(=O)CNC(C)=O)CC2` reads 3.47%; that for `CC(C)CNC(=O)c1nc2c(s1)CCN(C(=O)c1cccnc1)CC2`, 7.1%; that for `Cc1ccccc1N1CC2(CCN(c3nncs3)C2)CC1=O` (stereo unspecified), -7.74%. Regarding `CCOC(=O)CN1C[C@@H]2OCCN(c3ncc(F)cn3)[C@@H]2C1`, the cytotoxicity at 10 µM was determined as 20.2%.

With `CCC1=N[C@@]2(CC[C@@H]3CN(S(=O)(=O)CC(C)C)C[C@@H]32)C(=O)N1CC`, the cytotoxicity at 10 µM is 0.167%. On to `O=C(NCCCN1CCCC1=O)c1nc(-c2ccc3cc[nH]c3c2)no1`, for which the cytotoxicity at 10 µM is -7.99%.

Regarding `O=C(NCc1ccco1)[C@H]1C[C@H]2OCC[C@H]2N(S(=O)(=O)C2CC2)C1`, the cytotoxicity at 10 µM was -1.48%. Consider `COCCC(=O)N1CCN(C)c2ncccc2C1`, for which the cytotoxicity at 10 µM is -8.28%. Consider `Cn1cc(-c2cnc(N3CCCC3)nc2)cc1C(=O)O`, for which the cytotoxicity at 10 µM was -16.3%.

`COCC(=O)N1CCC(c2cc(-c3ccc(OC)cc3)n[nH]2)C1` (stereo unspecified): the cytotoxicity at 10 µM was -10.3%. Consider `CNc1cccc(C2CN(C(=O)CNS(C)(=O)=O)CCO2)n1` (stereo unspecified), for which the cytotoxicity at 10 µM is -2.24%.

As to `Cc1ncncc1C(=O)N1CCOC(C)(C(=O)NC2CCCC2)C1` (stereo unspecified), the cytotoxicity at 10 µM is -36.4%. For `CSCC(CCO)Nc1nc(C(F)F)nc2ccccc12` (stereo unspecified), the cytotoxicity at 10 µM was -5.52%. For the compound `Cc1nc(C(C)C)sc1C(=O)N1CCC(C(N)=O)CC1`, the cytotoxicity at 10 µM came to 1.68%. The result for `O=C(O)c1cnc(OCC2CC2)c(Cl)c1` reads -5.38%.

For the compound `Cc1cc(C(=O)Nc2ccc(OCCN3CCN(C)CC3)cc2)[nH]n1`, the cytotoxicity at 10 µM is -2.51%.

Consider `O=C(NCCNc1ncccn1)c1ccc(OCc2ccccc2)nc1`, for which the cytotoxicity at 10 µM amounted to 17%. Consider `Cc1ccc(CN2CCC(CNC(=O)Cn3cncn3)CC2)cc1`, for which the cytotoxicity at 10 µM is 1.22%. As for `CCN1CC(COC(=O)c2ccccc2Cl)CC1=O` (stereo unspecified), the cytotoxicity at 10 µM is -1.54%. Consider `CC(C)COCCNC(=O)NC1CCCN(c2cnn(C)c2)C1` (stereo unspecified), for which the cytotoxicity at 10 µM was found to be 9.39%. The result for `O=C(NCc1nncn1C1CC1)C1(c2ccccc2)CCOCC1` reads 3.31%; that for `COc1ccc(CNC(=O)N2CCCN(CC3CCCCC3)CC2)cn1`, -3.36%; that for `CN(Cc1cc(Br)cn1C)C(=O)c1cc(Cl)ccn1`, -11%. The result for `O=C(Nc1ccccc1F)N(CCO)CCOCC(F)(F)F` reads 1.1%; that for `Cc1noc(C)c1CC(=O)NCCN1CCN(S(C)(=O)=O)CC1`, -5.87%.

In the case of `CC(C(=O)N1CCN(c2ccc(F)cc2)CC1)n1ccnc1` (stereo unspecified), the cytotoxicity at 10 µM turned out to be 1.05%. On to `Cc1ccc(O)c(C(=O)N2CCC(CNC(=O)OC(C)(C)C)C2)c1` (stereo unspecified), for which the cytotoxicity at 10 µM amounted to 16.4%.

On to `CC(C)=CCNC1CCCN(c2ccc(C)nn2)C1` (stereo unspecified), for which the cytotoxicity at 10 µM came out at 5.23%. Consider `COCCNC(=O)Nc1ccc(CN2CCOC2=O)cc1`, for which the cytotoxicity at 10 µM is -4.62%.

`CCc1nc(CNC(=O)Nc2nc(COC)cs2)cs1`: the cytotoxicity at 10 µM was -0.67%.

As for `CCn1ncc2c1CCCC2NCc1csc(COC)n1` (stereo unspecified), the cytotoxicity at 10 µM is 1.17%.

`CNC(=O)c1ccc(OC)c(NCc2noc(-c3ccsc3)n2)c1`: the cytotoxicity at 10 µM was found to be 0.736%. For `COCCN1CCN(CC(=O)N(C)Cc2ccccc2)CC1C` (stereo unspecified), the cytotoxicity at 10 µM is -144%. On to `Nc1nccnc1C(=O)N(Cc1ccco1)CC1CCCO1` (stereo unspecified), for which the cytotoxicity at 10 µM amounted to 8.13%. For the compound `Cn1cc(CNC(=O)C2COCC(=O)N2Cc2ccccc2)cn1` (stereo unspecified), the cytotoxicity at 10 µM is -4.88%. Consider `Cc1occc1C(=O)N1CCC(C(O)c2ccc(Cl)cc2)CC1` (stereo unspecified), for which the cytotoxicity at 10 µM is -0.342%. As to `CNC(=O)c1csc(-c2ccoc2)n1`, the cytotoxicity at 10 µM was -5.64%. For `Cc1cccc(NC(=O)NC2CCN(C3CCOC3)CC2)c1` (stereo unspecified), the cytotoxicity at 10 µM is 4.24%. The result for `Cc1cccc(C)c1OCCCN1CCC(n2cncn2)CC1` reads -24.3%; that for `N#Cc1ccc(N2CCN(c3nccs3)CC2)nc1`, 31%; that for `CCC[C@@H](NC(N)=O)C(=O)N1Cc2ccccc2-c2ccccc2C1`, 5.17%. Consider `O=S(=O)(Cc1ccccc1Cl)NC(CO)c1ccco1` (stereo unspecified), for which the cytotoxicity at 10 µM was -6.86%. As for `CCc1ncc(C(=O)NCCNC(=O)Cc2ccc(F)cc2)s1`, the cytotoxicity at 10 µM was -2.57%. For `Cc1noc(C)c1CN1CCn2cc(CN3CCOCC3)nc2C1`, the cytotoxicity at 10 µM was determined as 4.71%. Consider `CCn1c(Cn2cccn2)nnc1C1CCN(Cc2ccc(C)o2)CC1`, for which the cytotoxicity at 10 µM is -1.14%. On to `Cc1cc(C)cc(CN2CCN(C(=O)C3CCC3)[C@@H]3CS(=O)(=O)C[C@@H]32)c1`, for which the cytotoxicity at 10 µM is -1.38%. As for `Cc1ccsc1-c1nnc(SCC(=O)O)n1C(C)c1ccccc1` (stereo unspecified), the cytotoxicity at 10 µM was -4.65%. The result for `O=C1CCC2(CCN(Cc3nccs3)CC2)CN1CCCO` reads -7.56%; that for `CCSc1ncc(CN2CCN(c3nc(C)cnc3C)CC2)cn1`, 5.84%; that for `Cc1ccsc1CN(CCN(C)C)C(=O)c1ccc(C#N)nc1`, -120%.

On to `O=C(Nc1ccccc1OCCc1ccccn1)N1CC[C@@H](O)C1`, for which the cytotoxicity at 10 µM turned out to be 4.4%. The result for `CNC(=O)[C@@H]1C[C@@H](N)CN1Cc1cc2cc(C)cc(C)c2[nH]c1=O` reads -5.23%. In the case of `Cc1nc(N)nc(C)c1CC(=O)N1CCCN(CC2CC2)C(C(C)C)C1` (stereo unspecified), the cytotoxicity at 10 µM was -142%.

Take `CCOc1cccc(CN2CCCC(Nc3ccc(F)cc3)C2)c1O` (stereo unspecified): the cytotoxicity at 10 µM was -8.93%.

In the case of `c1ncn(Cc2nnc(C3CCN(C4CCOCC4)CC3)n2C2CC2)n1`, the cytotoxicity at 10 µM is -3.51%.

`CSCC[C@H](NC(C)=O)c1nc(CCc2ccccc2)n[nH]1`: the cytotoxicity at 10 µM was 5.08%. Consider `Cc1ccc(C(=O)N2CC[C@H](N3CCOCC3)[C@H](CCCO)C2)cc1O`, for which the cytotoxicity at 10 µM is -154%.

For `Nc1cc(-c2cccc3ccnn23)ccn1`, the cytotoxicity at 10 µM was 0.858%. The result for `CCCOCCCNc1nccc(-c2cn(C)nc2C)n1` reads -10.5%; that for `Cn1nccc1CNC(=O)CCn1nc(C(F)(F)F)cc1C1CC1`, -8.74%; that for `COc1ccc(CN2CCC3(CC(Nc4ccncn4)C3)C2)c(OC)c1` (stereo unspecified), 2.43%.

Take `CCc1noc(CN2CCCN(Cc3cccs3)CC2)n1`: the cytotoxicity at 10 µM came out at 2.76%.

For `O=C(CCOc1cccc(F)c1)N1CCCC1Cn1cccn1` (stereo unspecified), the cytotoxicity at 10 µM was -5.7%.

`Cc1ccc(NC(=O)C2CSCN2C(=O)c2cnsn2)c(C)c1` (stereo unspecified): the cytotoxicity at 10 µM was -0.955%. Turning to `Cc1noc2ncc(C(=O)NCC3CCS(=O)(=O)C3)cc12` (stereo unspecified), the cytotoxicity at 10 µM is -18.9%.

With `Cc1noc(C)c1C(=O)N1CCCC1c1c(C)nn(C)c1C` (stereo unspecified), the cytotoxicity at 10 µM was -5.68%.

Consider `Clc1cccc(Cl)c1-c1nnc(CNCCn2cccn2)o1`, for which the cytotoxicity at 10 µM is -6.46%.

As for `CC(C)NC(=O)c1cc(Br)c2c(c1)OCCO2`, the cytotoxicity at 10 µM is -13.3%. As to `COc1c(C2CCCN2C(=O)c2ccc(C#N)c(C)n2)c(C)nn1C` (stereo unspecified), the cytotoxicity at 10 µM was -8.45%. Turning to `CC(C)CCCNC(=O)Nc1ccc(C(N)=O)c(Cl)c1`, the cytotoxicity at 10 µM is 4.69%. As for `CC(NC(=O)NCc1ccccc1Cl)c1ccccn1` (stereo unspecified), the cytotoxicity at 10 µM is -11.1%. With `O=C(CCCOc1cccc(F)c1)N1CCCC(n2cncn2)C1` (stereo unspecified), the cytotoxicity at 10 µM was -13.2%. For the compound `O=C(NCCCn1cccn1)NCC(c1ccco1)N1CCCC1` (stereo unspecified), the cytotoxicity at 10 µM is -13.3%. Consider `CCn1c(C)nnc1CN(C)C1CCN(CCS(=O)(=O)CC)C1` (stereo unspecified), for which the cytotoxicity at 10 µM was -1.17%.

As for `CCn1cc(CN2CCCN(C(=O)c3ccc(C)nc3)CC2)cn1`, the cytotoxicity at 10 µM is -10.4%. Consider `O=C(c1ccc2[nH]nnc2c1)N1CCCC(n2cccn2)C1` (stereo unspecified), for which the cytotoxicity at 10 µM was -1.56%. The result for `Cc1noc(C2CCCN(C(=O)c3cc(Cl)ccc3F)C2)n1` (stereo unspecified) reads 2.66%. As for `O=C(NCC1CC1)c1nc2c(o1)CN(CC1CC1)C2`, the cytotoxicity at 10 µM is -147%.

In the case of `CCOCC1c2c(cnn2C)CCN1C(=O)c1ccncn1` (stereo unspecified), the cytotoxicity at 10 µM was -141%. With `CN(C)C(=O)COCC1CN(Cc2cccs2)Cc2ncn(C)c21` (stereo unspecified), the cytotoxicity at 10 µM was 13.1%.

As to `OC(CN1CCN(Cc2ccc(F)c(F)c2)CC1)C1CC1` (stereo unspecified), the cytotoxicity at 10 µM was -22.2%. The result for `O=S(=O)(C1CC1)N1CCC[C@]2(C[C@@H](Oc3ccccn3)CO2)C1` reads -144%; that for `O=C(Nc1ccccc1)C1CN(Cc2ccco2)CC12CCOCC2` (stereo unspecified), -3.2%; that for `CCS(=O)(=O)N1CCC[C@]2(C(=O)N(C)C)CN(c3ncccn3)C[C@@H]2C1`, -3.26%. On to `CCN(CC)c1ncnc2c1CCN(C(=O)Cc1ccccn1)CC2`, for which the cytotoxicity at 10 µM was 3.13%. For `Cc1cccc(CN2CCO[C@H]3[C@H](Oc4ccccn4)CC[C@@H]32)n1`, the cytotoxicity at 10 µM was -4.65%. The result for `c1cncc(CN2CC[C@@H]3O[C@H](COCCN4CCCC4)CC[C@@H]32)c1` reads -156%. The result for `COCCN1C(=O)[C@@H]2CC[C@H]1CN(c1nccc(C3CCCC3)n1)C2` reads 7.67%.

On to `O=C(c1ccccc1)N1C[C@H]2CC[C@@H](C1)N(S(=O)(=O)c1cccnc1)C2`, for which the cytotoxicity at 10 µM was -9.33%.

For the origin of these results see ChEMBL document CHEMBL4513216, “Probing the Open Global Health Chemical Diversity Library for Multistage-Active Starting Points for Next-Generation Antimalarials” (ACS Infect Dis, 2020).
